Source: article PMC4324687 (Pharmacology Research & Perspectives, 2015)
Where “and” joins values, the source holds several entries; their conditions need not be identical. Identical values can stand only once. Like-named read-outs stand apart in the source and are kept apart here.

Tests used:
[1] = cited from earlier work
[2] = Metabolic profiling of pooled urine; type: in vivo, human; details: single pool 0–96 h
[3] = Metabolic profiling of pooled plasma; type: in vivo, human; details: for proportion of total chromatographic radioactivity in plasma, overall: over the 48-h interval postdose
[4] = Metabolic profiling of pooled feces; type: in vivo, human
[5] = Pharmacokinetics of 14C-vemurafenib-related material; type: in vivo, human; details: for Cmax, mean ± SD [CV%]: single oral 960-mg dose
CYP3A4 = details: human liver microsomes; ref F. Hoffmann-La Roche, data on file; cited from earlier work
[6] = type: in vivo, human
[7] = ref F. Hoffmann-La Roche, data on file, cited from earlier work
[8] = cited from earlier work; remark: listed apart in the source
[9] = dog plasma after oral administration; ref F. Hoffmann-La Roche, data on file; cited from earlier work
[10] = tested on: patients with metastatic melanoma; assay: Safety assessments in patients with metastatic melanoma; type: in vivo, human
In short: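 Seven patients received a single oral 960-mg dose of 14C-labelled test compound on day 15 after ≥8 h fasting. Monitoring ran through the study and a 28-day follow-up and covered adverse events, routine laboratory values, physical examination, vital signs, electrocardiography, dermatology, and head/neck and chest CT. SCC cases were followed until death, consent withdrawal or loss to follow-up. Severity was graded by NCI CTCAE v4.0 and summarised.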

[11] = plasma, N=5, listed as 14C-vemurafenib
[12] = within 18 days after dosing, listed as 14C-vemurafenib
[13] = laboratory evaluation, of seven patients

## CCCS(=O)(=O)Nc1ccc(F)c(C(=O)c2c[nH]c3ncc(-c4ccc(Cl)cc4)cc23)c1F [vemurafenib]
[1]; phase 1 data, ref Flaherty et al. [2010]
  maximum tolerated dose and recommended dose for further clinical evaluation: 960 mg twice daily
[1]; phase 1 trial PLX06-02, ref phase 1 trial PLX06-02
  pharmacokinetics with hand-filled capsules versus tablets: No differences
[2]
  % of total administered (input radioactive) dose in urine: ~1%
[3]; 4–6 h pool
  proportion of radioactivity in pooled plasma, mean ± SD: 99.5 ± 1.4%
[3]; 12–24 h pool
  proportion of radioactivity in pooled plasma, mean ± SD: 95.9 ± 5.5%
[3]; 36–48 h pool
  proportion of radioactivity in pooled plasma, mean ± SD: 96.0 ± 3.8%
[3]; listed as parent compound
  proportion of total chromatographic radioactivity in plasma, overall: 95%
[3]; listed as parent molecule
  proportion of total chromatographic radioactivity in plasma, overall: > 95%
[4]; 48–96 h pool
  proportion of radioactivity in feces, mean: 55.5 ± 20.1%
[4]; first 48 h
  % of the total input dose found in pooled feces: 38%
[4]; first 48 h pool
  proportion of all recovered radioactivity in feces, mean ± SD: 94.2 ± 5.8%
[4]; within the first 96 h
  % of the total radioactive dose found in pooled feces: ~55%
[5]; N=5
  Blood/plasma AUC ratio, mean ± SD [CV%]: 0.72 ± 0.050 [6.83]
[5]; assuming 40–50% of whole blood is cells
  14C-vemurafenib-related material that might be bound to the cellular compartment in whole blood: 10–20%
[5]; blood, N=5
  Tmax, median (minimum–maximum): 4.1 (4–12) ^1 h
  t½ (elimination half-life), mean ± SD [CV%]: 84.4 ± 24.6 [29.1] h
  Cmax, mean ± SD [CV%]: 5.25 ± 1.71 [32.5] μg eq/mL
[5]; human, blood and plasma, oral, 960 mg
  Blood/plasma AUC ratio, range: 0.69–0.81
[5]; plasma
  plasma elimination half-life of 14C-vemurafenib-related material, range: 51 to 86 h
[5]; plasma, N=5
  Tmax, median (minimum–maximum): 4.1 (4–12) ^1 h
  t½ (elimination half-life) of 14C-vemurafenib-related material, mean ± SD [CV%]: 71 h
[5]; [11]
  t½ (elimination half-life) of 14C-vemurafenib-related material, mean ± SD [CV%]: 71.1 ± 15.4 [21.6] h
  Cmax, mean ± SD [CV%]: 7.83 ± 2.28 [29.1] μg eq/mL
CYP3A4
  primary enzyme responsible for metabolism and formation of hydroxylated metabolites: CYP3A4 was the primary enzyme
[6]; cumulative excretion in feces
  time within which the majority of fecal radioactivity was eliminated: ≤ 264 h
[6]; cumulative excretion in urine
  time within which the majority of urinary radioactivity was eliminated: ≤ 192 h
[6]; within 18 days after dosing
  radioactivity recovered in feces, mean ± SD: Approximately 94%
  radioactivity recovered in feces, range: 89.4–97.6%
  radioactivity recovered in urine, mean: ≤ 1%
  radioactivity recovered in urine, range: 0.56–1.63%
[6]; [12]
  radioactivity recovered in feces, mean ± SD: 94.1% and 94.1 ± 2.7%
  radioactivity recovered in urine, mean: < 1%
[6]; within 18 days after dosing, seven patients
  14C-vemurafenib-related material recovered from urine and feces, range: 91.0–98.3%
[7]; rat plasma after oral administration
  component status of unchanged parent drug in plasma: major component
[7]; rats
  route of recovery of vemurafenib-derived radioactivity (parent plus metabolites): primarily recovered in feces
[8]; continual multiple-dose vemurafenib, ref Genentech, Inc. [2014]
  median elimination half-life (population PK modeling): 57 h
[8]; single dose, ref Ribas et al. [2014]
  elimination half-life after a single dose: ~25 h
[9]
  component status of unchanged parent drug in plasma: major component
[10]; NCI CTCAE grade 1 or 2
  severity of most adverse events: mild or moderate
[10]; cuSCC, cuSCC and keratoacanthoma, considered related
  serious adverse events (all grade 3), number of events: Three
[10]; [13]
  elevated low-density lipoprotein cholesterol level: three
  grade 3 lymphopenia: four
  low white blood cell count: three
[10]; seven patients
  changes in electrocardiography or vital signs: No clinically significant changes
  patients with at least one adverse event related to vemurafenib: All patients
  treatment discontinuation because of an adverse event: No patient discontinued treatment
[10]; seven patients, 960 mg twice daily
  tolerability: well-tolerated
